Screening results from PubChem BioAssay.
TAAR1 antagonist: human TAAR1 antagonists, primary screen, Fluo-8 calcium fluorescence, CHO RD-HGA16 cells. antagonist. inhibition, % at 3 µM. 360,000 tested, 1.5% active. AID 624466, 2012;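 active means inhibition above a per-plate cutoff, the mean inhibition of test compounds on that plate plus 3 SD, cut at about 49% in these data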
Target sequence (Q96RJ0 whole entry, looked up): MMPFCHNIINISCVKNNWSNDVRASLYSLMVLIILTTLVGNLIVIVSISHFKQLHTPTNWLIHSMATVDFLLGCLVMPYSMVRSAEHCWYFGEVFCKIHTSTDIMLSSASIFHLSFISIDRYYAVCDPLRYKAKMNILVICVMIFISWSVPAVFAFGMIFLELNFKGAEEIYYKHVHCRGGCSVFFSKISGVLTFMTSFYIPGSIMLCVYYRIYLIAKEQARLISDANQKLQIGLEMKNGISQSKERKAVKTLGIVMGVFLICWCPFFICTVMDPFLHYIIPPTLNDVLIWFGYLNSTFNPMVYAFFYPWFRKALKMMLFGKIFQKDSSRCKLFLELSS
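Material: RD-HGA16 CHO cells with stable hTAAR1 and Gα16; Dosing: single nominal final test compound concentration of 3 µM; Schedule: seeding 17-24 h prior, 75-min 37 °C, 30-min RT dye loading; Detection: kinetic Fluo-8 calcium fluorescence measurement; Measure: % inhibition from peak post-agonist over basal fluorescence ratio; Benchmarks: vehicle and agonist controls.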
GPR7 antag: GPR7 receptor antagonists, primary screen, cell-based, fluorescence, single concentration; GPR7-expressing cells, fluorescence antagonist assay; inhibition, % at 4.4 µM; 290,000 tested, 1.1% active; AID 1861, 2009; in the data active means inhibition above about 16%, passing the limit was not always enough;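 further: cells stimulated with the agonist NPW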
CHO parental Ca: ATP-evoked calcium signal inhibitors, parental CHO, primary screen, counter-screen for OX1R antagonist project, cell-based, fluorescence, Fluo-8 calcium dye. inhibition, % at 5.6 µM. 330,000 tested, 0.63% active. parental CHO-K1, ATP-induced calcium, Fluo-8 fluorescence;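 active means inhibition above that plate's mean sample inhibition plus 3 SD, cut at about 26% in these data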
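test system = CHO parental line | reagent = ATP stimulus | measured by = intracellular calcium via Fluo-8 no-wash fluorescent dye | control set = ATP and no-ATP DMSO wells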
OX1R antag-1: OX1R (HCRTR1) antagonists, primary screen, fluorescence, CHO/OX1R cells, Fluo-8 calcium, orexin A. Orexin/Hypocretin receptor type 1 (Homo sapiens), O43613. Fluo-8 calcium fluorescence. inhibition, % at 5 µM. 330,000 tested, 0.43% active;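 active means inhibition above its plate's threshold, mean inhibition of all tested compounds on the plate plus 3 SD, cut at about 37% in these data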
OX1R antag-2: antagonists of human orexin 1 receptor (OX1R). OX1R-expressing cells, FRET antagonist read-out. AID 485270, 2010. inhibition, % at 6.6 µM. Orexin/Hypocretin receptor type 1 (Homo sapiens), O43613. 330,000 tested, 1.8% active; in the data active means inhibition mostly above about 38%, no sharp cut-off; inactive means mostly below about 40%
TAAR1 agonist: human TAAR1 agonists, primary screen, Fluo-8 calcium fluorescence, CHO RD-HGA16 cells. 360,000 tested, 0.99% active. activation, % at 3 µM. Trace amine-associated receptor 1 (Homo sapiens), Q96RJ0. AID 624467, 2012. vehicle wells 0%, saturating PEA agonist 100%;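 active means activation above the mean activation of all test compounds in the run plus 3 SD, cut at about 38% in these data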
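System: CHO-derived RD-HGA16 cells with stable Gα16 and human TAAR1. Times: 17-24 h plating, Fluo-8 75 min 37 °C, 30 min RT. Measured by: calcium-sensitive Fluo-8 signal, excitation 470-495, emission 515-575 nm. Read-out basis: % activation relative to PEA EC100 response. Control set: DMSO and PEA EC100. Repeats: no replicates (n 1).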
Large screens that a line does not name were inactive. Most compounds without a hit are left out; they make up all but 4.6% or so of the library.

O=C(Nc1ccc(OCC(F)(F)C(F)F)c(C(F)(F)F)c1)c1ccccc1O	CHO parental Ca 72.0, OX1R antag-1 66.4, OX1R antag-2 84.5
COn1c(=O)c(-c2ccccc2)[n+]([O-])c2ccccc21	OX1R antag-2 42
Cc1ccccc1NS(=O)(=O)c1nnc(NC(=O)c2ccc(Cl)cc2)s1	none
Cc1csc2c(N3CCN(C(=O)NC(C)(C)C)CC3)ncnc12	none
C=CC[C@H](CC(=O)N(CCO)Cc1ccccc1)C(=O)NCCOC(=O)[C@@H](CC=C)Cc1ccc(F)cc1	none (no result: GPR7 antag)
CCCS(=O)(=O)NC(=O)C1(C)CCN(C(=O)c2cc(F)ccc2C)C1 (configuration not stated)	none (no result: GPR7 antag, CHO parental Ca, OX1R antag-1, OX1R antag-2)
COc1ccc(NC(=O)Cc2ccc(-c3ccccc3)cc2)cn1	CHO parental Ca 69
COC(=O)c1ccc(C)c(NC(=O)c2c(-c3ccccc3)noc2C)c1	OX1R antag-2 38.3
CCNC(=S)NNC(=O)c1cc(-c2ccc(OC)cc2)nc2ccccc12	none
Cc1ccc(-c2nc3ccccc3[nH]2)cc1NC(=O)c1ccc2c(c1)OCO2	none
COc1ccc(NC(=O)Nc2ccc([N+](=O)[O-])cc2)cn1	CHO parental Ca 43
CCc1nnc(N/N=C/c2c(C)[nH]c3ccccc23)n1N	OX1R antag-2 68
Cc1cccc(NC(=O)c2sc3nc4c(c(-c5cccs5)c3c2N)CN(C)CC4)c1	OX1R antag-2 76
COc1ccc(C(CC(=O)O)c2ccc3c(c2)OCO3)cc1 (configuration not stated)	none
NC(=O)c1cc2ccccc2o/c1=N\NC(=O)c1ccncc1	OX1R antag-2 69
COc1ccc(NC(=O)N2CCc3cc(OC)c(OC)cc3C2)cc1	none
CC(OC(=O)c1cc(Br)ccc1O)C(=O)Nc1ccc(S(=O)(=O)N2CCCC2)cc1 (configuration not stated)	TAAR1 antagonist 52.5 (no result: GPR7 antag)
CCCCCCCCCCCCCCCC[N+](C)(C)CCl	TAAR1 antagonist 63 (no result: GPR7 antag, CHO parental Ca, OX1R antag-1, OX1R antag-2)
CN(C)c1ccc(/C=C2\CCC/C(=C\c3ccccc3)C2=O)cc1	CHO parental Ca 50.8
C[C@H](CCC(=O)O)[C@H]1CC[C@H]2[C@@H]3CC[C@@H]4C[C@H](O)CC[C@]4(C)[C@H]3C[C@H](O)[C@]12C	none (no result: GPR7 antag)
C/C(C/C(C)=C1/SC(=S)NC1=O)=C1\SC(=S)NC1=O	none (no result: CHO parental Ca, OX1R antag-1, OX1R antag-2)
CCOc1ccccc1NC(=O)CSc1nnc(-c2ccccc2Cl)n1Cc1ccco1	OX1R antag-2 69
CC(=O)O[C@@H]1C=C[C@@H](C#Cc2ccc(C(C)(C)C)cc2)O[C@@H]1COC(=O)NCc1ccccc1	none (no result: GPR7 antag, CHO parental Ca, OX1R antag-1, OX1R antag-2)
CC1CC(C)CN(CCCNC(=O)C2CCN(c3ncnc4c3sc3cccc(F)c34)CC2)C1 (configuration not stated)	OX1R antag-2 55 (no result: TAAR1 antagonist, TAAR1 agonist)
COC(=O)[C@]12C[C@H](CC(=O)NCCCN3CCCC3=O)C(=O)N(Cc3ccccc3)C1=C[C@H](C(C)(C)C)O[C@@H]2C	none (no result: GPR7 antag, CHO parental Ca, OX1R antag-1, OX1R antag-2)
C=CC[C@H](CC(=O)N(CCO)Cc1ccccc1)C(=O)NC[C@H](OC(=O)[C@@H](CC=C)Cc1ccc(F)cc1)c1ccccc1	TAAR1 antagonist 90.3 (no result: GPR7 antag)
O=C1Nc2ccccc2/C1=C/C(=O)c1cccs1	GPR7 antag 26
O=c1c2ccccc2sn1-c1ccccc1F	none (no result: GPR7 antag, CHO parental Ca, OX1R antag-1, OX1R antag-2)
C=Cc1ccc(Cn2nc(-c3ccccc3)ccc2=O)cc1	CHO parental Ca 49.9
O=C(CSc1ncc(-c2ccc(F)cc2)n1Cc1ccco1)Nc1ccc2c(c1)OCO2	GPR7 antag 29, CHO parental Ca 38
O=C(O)c1cnn(-c2nc(-c3cccc([N+](=O)[O-])c3)cs2)c1C(F)(F)F	none
CCN(CC)S(=O)(=O)c1cc(NC(=O)CCc2c(C)noc2C)ccc1C	none (no result: GPR7 antag)
